The source made the active and inactive calls.
Assays:
K562 [1] = assay: Effect on HIST1H4H gene expression in human K562 cells assessed as down-regulation of mRNA transcript expression at 10 nM after 48 hrs by DNA microarray analysis relative to control; type: functional
How it was run: (§1)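 K562 CML cells (b3a2 Bcr-Abl) in standard ATCC-recommended culture, exposed once to 10 nM conjugate and harvested at 48 h. Untreated controls were also collected at 48 h. Transcripts were profiled on Human Gene 1.0 ST whole-genome oligonucleotide arrays, and each treated level was expressed relative to the untreated control, with a cutoff of at least twofold change.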

K562 [2] = assay: Effect on SNORD80 gene expression in human K562 cells assessed as change in mRNA transcript expression at 10 nM after 48 hrs by DNA microarray analysis relative to control; type: functional; how it was run: as §1
K562 [3] = assay: Effect on PSMB6 gene expression in human K562 cells assessed as change in mRNA transcript expression at 10 nM after 48 hrs by DNA microarray analysis relative to control; type: functional; how it was run: as §1
K562 [4] = assay: Effect on LOC85389 gene expression in human K562 cells assessed as change in mRNA transcript expression at 10 nM after 48 hrs by DNA microarray analysis relative to control; type: functional; how it was run: as §1
K562 [5] = assay: Effect on HIST1H3F gene expression in human K562 cells assessed as change in mRNA transcript expression at 10 nM after 48 hrs by DNA microarray analysis relative to control; type: functional
How it was run: (§2)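 Transcripts were profiled on Affymetrix GeneChip Human Gene 1.0 ST arrays in K562 cells treated at 10 nM. Treated cells were collected at 6, 12, 24 and 48 h; untreated controls were collected at 48 h. Transcripts changed at least twofold versus control were scored.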

K562 [6] = assay: Effect on DIAPH2 gene expression in human K562 cells assessed as change in mRNA transcript expression at 10 nM after 48 hrs by DNA microarray analysis relative to control; type: functional; how it was run: as §2
K562 [7] = assay: Effect on RP11-195B gene expression in human K562 cells assessed as change in mRNA transcript expression at 10 nM after 48 hrs by DNA microarray analysis relative to control; type: functional; how it was run: as §1
K562 [8] = assay: Effect on HIST1H4D gene expression in human K562 cells assessed as down-regulation of mRNA transcript expression at 10 nM after 48 hrs by DNA microarray analysis relative to control; type: functional; how it was run: as §2
K562 [9] = assay: Induction of apoptosis in human K562 cells assessed as early apoptotic cells at 250 nM after 48 hrs by annexin-V FITC and propidium iodide staining-based FACS analysis; type: functional
How it was run: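 Treated K562 cells […] stained with Annexin V-FITC/propidium iodide. Apoptosis was scored by two-dimensional flow cytometry at a core FACS facility.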

K562 [10] = assay: Effect on PLCB2 gene expression in human K562 cells assessed as change in mRNA transcript expression at 10 nM after 48 hrs by DNA microarray analysis relative to control; type: functional; how it was run: as §1
K562 [11] = assay: Effect on LOC85391 gene expression in human K562 cells assessed as change in mRNA transcript expression at 10 nM after 48 hrs by DNA microarray analysis relative to control; type: functional; how it was run: as §1
K562 [12] = assay: Effect on IMMP2L gene expression in human K562 cells assessed as change in mRNA transcript expression at 10 nM after 48 hrs by DNA microarray analysis relative to control; type: functional; how it was run: as §1
K562 [13] = assay: Effect on EXOC6B gene expression in human K562 cells assessed as change in mRNA transcript expression at 10 nM after 48 hrs by DNA microarray analysis relative to control; type: functional; how it was run: as §2
K562 [14] = assay: Effect on HIST1H1E gene expression in human K562 cells assessed as change in mRNA transcript expression at 10 nM after 48 hrs by DNA microarray analysis relative to control; type: functional; how it was run: as §2
K562 [15] = assay: Induction of apoptosis in human K562 cells assessed as early apoptotic cells at 125 nM after 48 hrs by annexin-V FITC and propidium iodide staining-based FACS analysis; type: functional
How it was run: (§3)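 K562 cells were exposed to conjugate in culture medium for 48 h, then stained with annexin V-FITC plus propidium iodide. Cell populations were quantified by flow cytometry.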

K562 [16] = assay: Effect on JUN gene expression in human K562 cells assessed as change in mRNA transcript expression at 10 nM after 48 hrs by DNA microarray analysis relative to control; type: functional; how it was run: as §1
K562 [17] = assay: Effect on LGALS3BP gene expression in human K562 cells assessed as change in mRNA transcript expression at 10 nM after 48 hrs by DNA microarray analysis relative to control; type: functional; how it was run: as §1
K562 [18] = assay: Effect on HIST1H2BH gene expression in human K562 cells assessed as change in mRNA transcript expression at 10 nM after 48 hrs by DNA microarray analysis relative to control; type: functional; how it was run: as §2
K562 [19] = assay: Effect on SLC7A8 gene expression in human K562 cells assessed as change in mRNA transcript expression at 10 nM after 48 hrs by DNA microarray analysis relative to control; type: functional; how it was run: as §1
K562 [20] = assay: Downregulation of histone H4E mRNA expression in human K562 cells at 125 nM after 48 hrs by real-time PCR analysis; type: functional, cell-based
How it was run: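 K562 cells were treated for 48 h, and H4c and H4e mRNA were measured by one-step real-time RT-PCR. Reverse transcription ran at 50 °C for 10 min, then hot-start activation at 95 °C for 15 min. Cycling was 45 cycles of 95 °C 15 s, 55 °C 30 s and 72 °C 30 s. Levels were normalized to GAPDH mRNA; error bars are SD.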

K562 [21] = assay: Effect on SLC4A1 gene expression in human K562 cells assessed as change in mRNA transcript expression at 10 nM after 48 hrs by DNA microarray analysis relative to control; type: functional; how it was run: as §1
K562 [22] = assay: Cytotoxicity against human K562 cells by MTS assay; type: functional, cell-based
How it was run: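 Proliferation of K562 cells (ATCC, standard culture) was read as mitochondrial conversion of the MTS tetrazolium to formazan, using the CellTiter 96 Aqueous One reagent. EC50 was derived from these readings.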

K562 [23] = assay: Induction of apoptosis in human K562 cells assessed as viable cells at 125 nM after 48 hrs by annexin-V FITC and propidium iodide staining-based FACS analysis; type: functional; conditions: K562, 48 h, read-out: Activity; how it was run: as §3
K562 [24] = assay: Effect on PRG2 gene expression in human K562 cells assessed as change in mRNA transcript expression at 10 nM after 48 hrs by DNA microarray analysis relative to control; type: functional; how it was run: as §1
K562 [25] = assay: Effect on THBS1 gene expression in human K562 cells assessed as change in mRNA transcript expression at 10 nM after 48 hrs by DNA microarray analysis relative to control; type: functional
How it was run: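 K562 CML cells (b3a2 Bcr-Abl) kept under standard culture conditions were exposed to 10 nM conjugate and harvested at 6, 12, 24 and 48 h. Untreated controls were harvested at 48 h. Whole-transcript oligonucleotide microarray profiling was done, and changes of at least twofold versus control were scored.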

K562 [26] = assay: Effect on ATP1B2 gene expression in human K562 cells assessed as change in mRNA transcript expression at 10 nM after 48 hrs by DNA microarray analysis relative to control; type: functional; how it was run: as §2
K562 [27] = assay: Effect on GTDC1 gene expression in human K562 cells assessed as change in mRNA transcript expression at 10 nM after 48 hrs by DNA microarray analysis relative to control; type: functional; how it was run: as §2

## CC(=O)Nc1cn(C)c(C(=O)Nc2cn(C)c(C(=O)NCCC(=O)Nc3cn(C)c(C(=O)NCCCC(=O)Nc4cc(C(=O)Nc5cn(C)c(C(=O)Nc6ccc7[nH]c(C(=O)N8CC(CCl)c9c8cc(O)c8ccccc98)cc7c6)n5)n(C)c4)n3)n2)n1 (configuration not stated)
K562 [1]
  fold change (FC): 2.11
K562 [2]
  fold change (FC): >=2
K562 [3]
  fold change (FC): >=2
K562 [4]
  fold change (FC): >=2
K562 [5]
  fold change (FC): >=2
K562 [6]
  fold change (FC): >=2
K562 [7]
  fold change (FC): >=2
K562 [8]
  fold change (FC): 2.43
K562 [9]
  Activity: 17.1%
K562 [10]
  fold change (FC): >=2
K562 [11]
  fold change (FC): >=2
K562 [12]
  fold change (FC): >=2
K562 [13]
  fold change (FC): >=2
K562 [14]
  fold change (FC): >=2
K562 [15]
  Activity: 8.41%
K562 [16]
  fold change (FC): >=2
K562 [17]
  fold change (FC): >=2
K562 [18]
  fold change (FC): >=2
K562 [19]
  fold change (FC): >=2
K562 [20]
  Activity: Active
K562 [21]
  fold change (FC): >=2
K562 [22]
  EC50: 97 nM
K562 [23]
  viability at 0.125 µM: 80.3%
K562 [24]
  fold change (FC): >=2
K562 [25]
  fold change (FC): >=2
K562 [26]
  fold change (FC): >=2
K562 [27]
  fold change (FC): >=2

Reference: ChEMBL document CHEMBL1157704, “Potent activity against K562 cells by polyamide-seco-CBI conjugates targeting histone H4 genes” (Bioorg Med Chem, 2010)
